Experimental data pooled from the literature.
Target: LIM domain kinase 1 (LIMK1, Homo sapiens, UniProt P53667)

With C=CC(=O)N1CCC[C@@H](n2nc(-c3ccc(Oc4ccccc4)cc3)c3c(N)ncnc32)C1 the inhibition was 76% (enzyme activity, inhibitor; 1 µM).
For CCCCC(=O)Nc1ccc(-c2ccc3ncn(CCC)c(=O)c3c2)cn1, the remaining binding was 96% (binding, competition with immobilised ligand; 0.5 µM).
CN1CCN(C(=O)c2ccc(NC(=O)Nc3ccc(N(C)c4ccnc(Nc5ccc(CS(C)(=O)=O)cc5)n4)cc3)cc2)CC1 gave a remaining binding of 61% (binding, competition with immobilised ligand; 1 µM).
C#Cc1cc(-c2cc(Nc3nc(N[C@@H](C)c4ccc(F)cn4)ncc3Cl)n[nH]2)ccc1C=O gave an inhibition of 24.2% (enzyme activity, inhibitor; 0.2 µM).
C1=C/COCc2cc(ccc2OCCN2CCCC2)Nc2nccc(n2)-c2cccc(c2)COC/1 has a remaining binding of 82% (binding; 0.1 µM).
The activity vs control of CC(C)S(=O)(=O)c1ccc2nccc(Nc3ccc4sc(C5CCCC5)nc4c3)c2c1 is reported as 82% (enzyme activity, inhibitor; 1 µM).
For C[C@H]1CC[C@H](n2c3cnccc3c3cnc(Nc4ccc5c(n4)CCN(C(=O)CO)C5)nc32)CC1, the remaining binding was 98% (binding, competition with immobilised ligand; 1 µM).
CO[C@@H]1[C@H](N(C)C(=O)c2ccccc2)C[C@H]2O[C@]1(C)n1c3ccccc3c3c4c(c5c6ccccc6n2c5c31)C(=O)NC4 gave an inhibition of 12% (enzyme activity, inhibitor; 1 µM).
